Measured values: ChEMBL document CHEMBL3616436, “Synthesis, cytotoxicity and antimicrobial activity of thiourea derivatives incorporating 3-(trifluoromethyl)phenyl moiety” (Eur J Med Chem, 2015)
In brackets after ≈: the same amount, converted by molar mass. Activity calls are given as the source filed them. The rule behind the calls is not given here.

Tests used:
Poliovirus 1 = experiment: Antiviral activity against Poliovirus type 1 ATCC VR-1562 infected in African green monkey Vero 76 cells assessed as reduction of virus-plaque formation after 2 days by crystal violet staining; format: functional, organism-based; conditions: Enterovirus C, ATCC VR-1562, Vero, 48 h
Staphylococcus aureus [1] = experiment: Antimicrobial activity against Staphylococcus aureus NCTC 4163 at 400 ug after 18 hrs by disc-diffusion method; format: functional; conditions: NCTC 4163, 18 h, read-out: IZ
Summary of the method: (§1)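 Disc diffusion on Mueller-Hinton II agar per CLSI; 9 mm paper discs loaded with 400 µg compound from DMSO solution, dried, placed on agar; growth inhibition zone diameter read after 18 h at 35°C.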

Staphylococcus aureus [2] = experiment: Antimicrobial activity against Staphylococcus aureus ATCC 6538 at 400 ug after 18 hrs by disc-diffusion method; format: functional; conditions: ATCC 6538, 18 h, read-out: IZ; summary of the method: as §1
[3] = tested on: Staphylococcus epidermidis; experiment: Antimicrobial activity against Staphylococcus epidermidis ATCC 12228 at 400 ug after 18 hrs by disc-diffusion method; format: functional; conditions: ATCC 12228, 18 h, read-out: IZ; summary of the method: as §1
[4] = Cytotoxicity against bovine MDBK cells assessed as cell viability after 48 to 96 hrs by MTT assay; format: cell-based, Bos taurus; conditions: cattle
Yellow fever virus = experiment: Antiviral activity against Yellow fever virus 17D infected in BHK cells assessed as protection against virus-induced cytopathogenicity after 3 to 4 days by MTT assay; format: functional, cell-based
Enterococcus hirae = experiment: Antimicrobial activity against Enterococcus hirae ATCC 10541 at 400 ug after 18 hrs by disc-diffusion method; format: functional; summary of the method: as §1
[5] = tested on: Staphylococcus epidermidis; experiment: Antimicrobial activity against Staphylococcus epidermidis ATCC 12228 after 18 hrs by twofold serial microdilution method; format: functional; conditions: ATCC 12228, 18 h
[6] = Cytotoxicity against human MT4 cells; format: cell-based
Staphylococcus aureus [7] = experiment: Antimicrobial activity against Staphylococcus aureus ATCC 29213 at 400 ug after 18 hrs by disc-diffusion method; format: functional; conditions: ATCC 29213, 18 h, read-out: IZ; summary of the method: as §1
[8] = tested on: Vesicular stomatitis virus; experiment: Antiviral activity against Vesicular stomatitis virus ATCC VR 1540 infected in African green monkey Vero 76 cells assessed as reduction of virus-plaque formation after 2 days by crystal violet staining; format: functional, organism-based; conditions: ATCC VR 1540, Vero, 48 h
Staphylococcus aureus [9] = experiment: Antimicrobial activity against Staphylococcus aureus ATCC 29213 after 18 hrs by twofold serial microdilution method; format: functional; conditions: ATCC 29213, 18 h
[10] = tested on: Mycobacterium tuberculosis; experiment: Antimycobacterial activity against Mycobacterium tuberculosis H37Rv ATCC 25618; format: functional
Summary of the method: (§2)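 Classical test-tube successive-dilution method in Youmans' modification of Proskauer and Beck liquid medium with 10% bovine serum. Inoculum came from 14-day cultures. DMSO stock was 10 mg/mL, diluted geometrically in medium. Tubes were incubated at 37 °C. Concentrations tested were 3.1, 6.2, 12.5, 25, 50 and 100 µg/ml. MIC is the minimum concentration inhibiting growth relative to compound-free tubes.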

Proteus vulgaris = experiment: Antimicrobial activity against Proteus vulgaris NCTC 4635 at 400 ug after 18 hrs by disc-diffusion method; format: functional; summary of the method: as §1
Bacillus cereus = experiment: Antimicrobial activity against Bacillus cereus ATCC 11778 at 400 ug after 18 hrs by disc-diffusion method; format: functional; conditions: ATCC 11778, 18 h, read-out: IZ; summary of the method: as §1
[11] = tested on: Staphylococcus epidermidis; experiment: Antimicrobial activity against Staphylococcus epidermidis ATCC 35984 at 400 ug after 18 hrs by disc-diffusion method; format: functional; conditions: ATCC 35984, 18 h, read-out: IZ; summary of the method: as §1
Micrococcus luteus [12] = experiment: Antimicrobial activity against Micrococcus luteus ATCC 9341 at 400 ug after 18 hrs by disc-diffusion method; format: functional; conditions: ATCC 9341, 18 h, read-out: IZ; summary of the method: as §1
Staphylococcus aureus [13] = experiment: Antimicrobial activity against Staphylococcus aureus ATCC 6538 after 18 hrs by twofold serial microdilution method; format: functional; conditions: ATCC 6538, 18 h
Micrococcus luteus [14] = experiment: Antimicrobial activity against Micrococcus luteus ATCC 10240 at 400 ug after 18 hrs by disc-diffusion method; format: functional; conditions: ATCC 10240, 18 h, read-out: IZ; summary of the method: as §1
[15] = tested on: Human immunodeficiency virus 1; experiment: Antiviral activity against HIV1 3B infected in human MT4 cells assessed as protection against virus-induced cytopathogenicity by MTT assay; format: functional, organism-based; conditions: Human immunodeficiency virus 1, 3B
Staphylococcus aureus [16] = experiment: Antimicrobial activity against Staphylococcus aureus NCTC 4163 after 18 hrs by twofold serial microdilution method; format: functional; conditions: NCTC 4163, 18 h
[17] = Cytotoxicity against African green monkey Vero 76 cells assessed as cell viability after 48 to 96 hrs by crystal violet staining; format: cell-based; conditions: chlorocebus sabaeus
Coxsackievirus B5 = experiment: Antiviral activity against Human coxsackievirus B5 ATCC VR-29 infected in African green monkey Vero 76 cells assessed as reduction of virus-plaque formation after 3 days by crystal violet staining; format: functional, organism-based; conditions: Enterovirus B, ATCC VR-29, Vero, 72 h
Summary of the method: (§3)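 Plaque reduction: Vero-76 at 2x10^5 cells/well grown to confluent monolayers, infected 2 h at 50–100 PFU/well; after removing unadsorbed virus, overlay of D-MEM, 1% inactivated FBS, 0.75% methylcellulose with or without serial compound dilutions; 3 days at 37°C, fixed and stained with crystal violet in 50% ethanol, plaques counted; EC50 by linear regression.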

[18] = Cytotoxicity against BHK cells assessed as cell viability after 48 to 96 hrs by MTT assay; format: cell-based, Mesocricetus auratus; conditions: hamster
[19] = tested on: Mycobacterium tuberculosis; experiment: Antimycobacterial activity against drug-sensitive Mycobacterium tuberculosis Spec. 192; format: functional; summary of the method: as §2
[20] = tested on: Mammalian orthoreovirus 1; experiment: Antiviral activity against Reovirus type-1 ATCC VR-214 infected in BHK cells assessed as protection against virus-induced cytopathogenicity after 3 to 4 days by MTT assay; format: functional, cell-based; conditions: Mammalian orthoreovirus 1, ATCC VR-214, BHK
Summary of the method: (§4)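 Cells seeded in 96-well plates (BHK 5x10^4, MDBK 3x10^4 cells/well), grown overnight to confluence, infected at m.o.i. 0.01 (BHK for Reo-1, MDBK for BVDV); serial compound dilutions in maintenance medium with 0.5% inactivated FBS added after 1 h; viability by MTT after 3–4 days at 37°C; EC50 for 50% protection by linear regression.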

Human alphaherpesvirus 1 = experiment: Antiviral activity against Human herpesvirus 1 KOS ATCC VR-1493 infected in African green monkey Vero 76 cells assessed as reduction of virus-plaque formation after 3 days by crystal violet staining; format: functional, organism-based; conditions: Human alphaherpesvirus 1, KOS ATCC VR1493, Vero, 72 h; summary of the method: as §3
Staphylococcus aureus [21] = experiment: Antimicrobial activity against Staphylococcus aureus ATCC 25923 after 18 hrs by twofold serial microdilution method; format: functional; conditions: ATCC 25923, 18 h
Vaccinia virus = experiment: Antiviral activity against Human Vaccinia virus ATCC VR-1549 infected in African green monkey Vero 76 cells assessed as reduction of virus-plaque formation after 3 days by crystal violet staining; format: functional, organism-based; conditions: Orthopoxvirus vaccinia, ATCC VR-1549, Vero, 72 h
Bacillus subtilis = experiment: Antimicrobial activity against Bacillus subtilis ATCC 6633 at 400 ug after 18 hrs by disc-diffusion method; format: functional; conditions: ATCC 6633, 18 h, read-out: IZ; summary of the method: as §1
Enterococcus faecalis = experiment: Antimicrobial activity against Enterococcus faecalis ATCC 29212 at 400 ug after 18 hrs by disc-diffusion method; format: functional; conditions: ATCC 29212, 18 h, read-out: IZ; summary of the method: as §1
[22] = tested on: Staphylococcus epidermidis; experiment: Antimicrobial activity against Staphylococcus epidermidis ATCC 35984 after 18 hrs by twofold serial microdilution method; format: functional; conditions: ATCC 35984, 18 h
Staphylococcus aureus [23] = experiment: Antimicrobial activity against Staphylococcus aureus ATCC 25923 at 400 ug after 18 hrs by disc-diffusion method; format: functional; conditions: ATCC 25923, 18 h, read-out: IZ; summary of the method: as §1
[24] = Antiviral activity against Bovine viral diarrhea virus 1-NADL ATCC VR-534 infected in MDBK cells assessed as protection against virus-induced cytopathogenicity after 3 to 4 days by MTT assay; format: functional, cell-based; conditions: Bovine viral diarrhea virus isolates and strains, ATCC VR-534, MDBK; summary of the method: as §4

| SMILES | EC50 (Poliovirus 1) [µM] | zone of inhibition at 400 µg/disc (Staphylococcus aureus [1]) [mm] | zone of inhibition at 400 µg/disc (Staphylococcus aureus [2]) [mm] | zone of inhibition at 400 µg/disc [3] [mm] | CC50 [4] [µM] | EC50 (Yellow fever virus) [µM] | MIC [5] [µg/mL] | CC50 [6] [µM] | zone of inhibition at 400 µg/disc (Staphylococcus aureus [7]) [mm] | EC50 [8] [µM] | MIC (Staphylococcus aureus [9]) [µg/mL] | MIC [10] [µg/mL] | zone of inhibition at 400 µg/disc (Bacillus cereus) [mm] | zone of inhibition at 400 µg/disc [11] [mm] | zone of inhibition at 400 µg/disc (Micrococcus luteus [12]) [mm] | MIC (Staphylococcus aureus [13]) [µg/mL] | zone of inhibition at 400 µg/disc (Micrococcus luteus [14]) [mm] | EC50 [15] [µM] | MIC (Staphylococcus aureus [16]) [µg/mL] | CC50 [17] [µM] | also measured |
| --- | --- | --- | --- | --- | --- | --- | --- | --- | --- | --- | --- | --- | --- | --- | --- | --- | --- | --- | --- | --- | --- |
| Fc1ccccc1NC(=S)Nc1cccc(C(F)(F)F)c1 | > 64 | 18 | 21 | 20 | > 100 | > 54 | 16 (≈ 50.9 µM) | 47 | 19 | > 64 | 16 (≈ 50.9 µM) | 100 (≈ 318 µM) | 18 | 20 | 21 | 16 (≈ 50.9 µM) | 23 | > 47 | 16 (≈ 50.9 µM) | 64 | inhibition zone (IZ) (Enterococcus hirae): inactive; zone of inhibition at 400 µg/disc (Proteus vulgaris; NCTC 4635, 18 h, read-out: IZ): 11 mm; EC50 (Coxsackievirus B5): > 64 µM; CC50 [18]: 54 µM; MIC [19]: 100 µg/mL (≈ 318 µM); EC50 [20]: > 54 µM; EC50 (Human alphaherpesvirus 1): > 64 µM; MIC (Staphylococcus aureus [21]): 16 µg/mL (≈ 50.9 µM); EC50 (Vaccinia virus): > 64 µM; zone of inhibition at 400 µg/disc (Bacillus subtilis): 20 mm; zone of inhibition at 400 µg/disc (Enterococcus faecalis): 13 mm; MIC [22]: 32 µg/mL (≈ 102 µM); zone of inhibition at 400 µg/disc (Staphylococcus aureus [23]): 19 mm; EC50 [24]: > 100 µM |
| COC(=O)c1ccccc1NC(=S)Nc1cccc(C(F)(F)F)c1 | > 100 | 25 | 25 | 26 | > 100 | > 100 | 64 (≈ 181 µM) | > 100 | 23 | > 100 | 32 (≈ 90.3 µM) | > 100 | 19 | 24 | 25 | 32 (≈ 90.3 µM) | 24 | > 100 | 32 (≈ 90.3 µM) | > 100 | zone of inhibition at 400 µg/disc (Enterococcus hirae; ATCC 10541, 18 h, read-out: IZ): 11 mm; inhibition zone (IZ) (Proteus vulgaris): inactive; EC50 (Coxsackievirus B5): > 100 µM; CC50 [18]: > 100 µM; MIC [19]: > 100 µg/mL; EC50 [20]: > 100 µM; EC50 (Human alphaherpesvirus 1): > 100 µM; MIC (Staphylococcus aureus [21]): 32 µg/mL (≈ 90.3 µM); EC50 (Vaccinia virus): > 100 µM; zone of inhibition at 400 µg/disc (Bacillus subtilis): 20 mm; zone of inhibition at 400 µg/disc (Enterococcus faecalis): 14 mm; MIC [22]: 64 µg/mL (≈ 181 µM); zone of inhibition at 400 µg/disc (Staphylococcus aureus [23]): 24 mm; EC50 [24]: > 100 µM |
